Laboratory results reported in ChEMBL document CHEMBL1157639, “Identification of inhibitors of drug-resistant Candida albicans strains from a library of bicyclic peptidomimetic compounds” (2010).
Blank lines part the entries; values can stand above or below the compound they belong to.

Tests used:
[1] = target: Secreted aspartic protease 2 (Candida albicans) (UniProt P0CS83); assay: Inhibition of Candida albicans SAP2 at 20 uM by spectrophotometry relative to pepstatin A
Summary of the method: (§1)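 Sample was mixed with 1% (w/v) BSA substrate in 50 mM sodium citrate, pH 3.2, plus SAP2 protease (1 μg/mL stock solution) and incubated 30 min at 37 °C. The reaction was stopped with 10% TCA, kept 30 min on ice, and centrifuged; supernatant A280 was read. Percent inhibition was taken from ΔOD, with control proteinase minus proteinase plus pepstatin A set as 100%.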

Candida albicans [2] = assay: Antifungal activity against pharmacoresistant Candida albicans AIDS68 infected in Wistar rat estrogen-dependent fungal vaginitis model assessed as fungal burden at 10 ug administered intravaginally 1 hr after fungal infection measured on day 1 after infection; type: functional, Vagina
Summary of the method: (§2)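 Oophorectomized female Wistar rats (80-100 g) got 0.5 mg estradiol benzoate s.c. Six days later they were inoculated intravaginally with >10⁷ YPD-grown yeast cells (28 °C, washed, hemocytometer-counted) in 0.1 mL saline. Treatment was given intravaginally at 1, 24 and 48 h post-challenge. Burden was counted by culturing 100 μL vaginal fluid on Sabouraud-chloramphenicol (50 μg/mL) agar, as CFU/mL ×1000, through day 28.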

Candida albicans [3] = assay: Antifungal activity against Candida albicans SA40 infected in Wistar rat estrogen-dependent fungal vaginitis model assessed as fungal burden at 10 ug administered intravaginally 48 hrs after fungal infection measured on day 7 after infection; type: functional, Vagina; summary of the method: as §2
Candida albicans [4] = assay: Antifungal activity against pharmacoresistant Candida albicans AIDS68 infected in Wistar rat estrogen-dependent fungal vaginitis model assessed as fungal burden at 10 ug administered intravaginally 24 hrs after fungal infection measured on day 2 after infection; type: functional, Vagina; summary of the method: as §2
Candida albicans [5] = assay: Antifungal activity against Candida albicans SA40 infected in Wistar rat estrogen-dependent fungal vaginitis model assessed as fungal burden at 10 ug administered intravaginally 48 hrs after fungal infection measured on day 14 after infection; type: functional, Vagina; summary of the method: as §2
Candida albicans [6] = assay: Antifungal activity against Candida albicans SA40 infected in Wistar rat estrogen-dependent fungal vaginitis model assessed as fungal burden at 10 ug administered intravaginally 1 hr after fungal infection measured on day 1 after infection; type: functional, Vagina; summary of the method: as §2
Candida albicans [7] = assay: Antifungal activity against pharmacoresistant Candida albicans AIDS68 infected in Wistar rat estrogen-dependent fungal vaginitis model assessed as fungal burden at 10 ug administered intravaginally 48 hrs after fungal infection measured on day 7 after infection; type: functional, Vagina; summary of the method: as §2
Candida albicans [8] = assay: Antifungal activity against pharmacoresistant Candida albicans AIDS68 infected in Wistar rat estrogen-dependent fungal vaginitis model assessed as fungal burden at 10 ug administered intravaginally 48 hrs after fungal infection measured on day 14 after infection; type: functional, Vagina; summary of the method: as §2
Candida albicans [9] = assay: Antifungal activity against pharmacoresistant Candida albicans AIDS68 infected in Wistar rat estrogen-dependent fungal vaginitis model assessed as fungal burden at 10 ug administered intravaginally 48 hrs after fungal infection measured on day 5 after infection; type: functional, Vagina; summary of the method: as §2
Candida albicans [10] = assay: Antifungal activity against Candida albicans SA40 infected in Wistar rat estrogen-dependent fungal vaginitis model assessed as fungal burden at 10 ug administered intravaginally 48 hrs after fungal infection measured on day 21 after infection; type: functional, Vagina; summary of the method: as §2
Candida albicans [11] = assay: Antifungal activity against pharmacoresistant Candida albicans AIDS68 infected in Wistar rat estrogen-dependent fungal vaginitis model assessed as fungal burden at 10 ug administered intravaginally 48 hrs after fungal infection measured on day 21 after infection; type: functional, Vagina; summary of the method: as §2
Candida albicans [12] = assay: Antifungal activity against Candida albicans SA40 infected in Wistar rat estrogen-dependent fungal vaginitis model assessed as fungal burden at 10 ug administered intravaginally 48 hrs after fungal infection measured on day 5 after infection; type: functional, Vagina; summary of the method: as §2
Candida albicans [13] = assay: Antifungal activity against Candida albicans SA40 infected in Wistar rat estrogen-dependent fungal vaginitis model assessed as fungal burden at 10 ug administered intravaginally 48 hrs after fungal infection measured on day 28 after infection; type: functional, Vagina; summary of the method: as §2
Candida albicans [14] = assay: Antifungal activity against Candida albicans SA40 infected in Wistar rat estrogen-dependent fungal vaginitis model assessed as fungal burden at 10 ug administered intravaginally 24 hrs after fungal infection measured on day 2 after infection; type: functional, Vagina; summary of the method: as §2
Candida albicans [15] = assay: Antifungal activity against Candida albicans SA40 infected in Wistar rat estrogen-dependent fungal vaginitis model assessed as fungal burden at 10 ug administered intravaginally 1 hr after fungal infection measured within 1 day of infection; type: functional, Vagina; summary of the method: as §2
Candida albicans [16] = assay: Antifungal activity against Candida albicans SA40 infected in Wistar rat estrogen-dependent fungal vaginitis model assessed as fungal burden at 10 uM administered intravaginally 48 hrs after fungal infection measured on day 7 after infection; type: functional, Vagina
Summary of the method: (§3)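 Oophorectomized female Wistar rats (80-100 g), given 0.5 mg estradiol benzoate subcutaneously, were challenged intravaginally six days later with >10⁷ YPD-grown yeast cells in 0.1 mL saline. Compound at 10 μM was instilled intravaginally at 1, 24 and 48 h post-challenge. Vaginal fluid samples (100 μL) were plated on Sabouraud agar with chloramphenicol (50 μg/mL), and burden was expressed as CFU/mL ×1000.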

Candida albicans [17] = assay: Antifungal activity against pharmacoresistant Candida albicans AIDS68 infected in Wistar rat estrogen-dependent fungal vaginitis model assessed as fungal burden at 10 uM administered intravaginally 48 hrs after fungal infection measured on day 21 after infection; type: functional, Vagina; summary of the method: as §2
Candida albicans [18] = assay: Antifungal activity against pharmacoresistant Candida albicans AIDS68 infected in Wistar rat estrogen-dependent fungal vaginitis model assessed as fungal burden at 10 uM administered intravaginally 48 hrs after fungal infection measured on day 14 after infection; type: functional, Vagina; summary of the method: as §2
Candida albicans [19] = assay: Antifungal activity against pharmacoresistant Candida albicans AIDS68 infected in Wistar rat estrogen-dependent fungal vaginitis model assessed as fungal burden at 10 uM administered intravaginally 48 hrs after fungal infection measured on day 7 after infection; type: functional, Vagina; summary of the method: as §2
Candida albicans [20] = assay: Antifungal activity against pharmacoresistant Candida albicans AIDS68 infected in Wistar rat estrogen-dependent fungal vaginitis model assessed as fungal burden at 10 uM administered intravaginally 24 hrs after fungal infection measured on day 2 after infection; type: functional, Vagina; summary of the method: as §2
Candida albicans [21] = assay: Antifungal activity against pharmacoresistant Candida albicans AIDS68 infected in Wistar rat estrogen-dependent fungal vaginitis model assessed as fungal burden at 10 uM administered intravaginally 48 hrs after fungal infection measured on day 28 after infection; type: functional, Vagina; summary of the method: as §2
Candida albicans [22] = assay: Antifungal activity against Candida albicans SA40 infected in Wistar rat estrogen-dependent fungal vaginitis model assessed as fungal burden at 10 uM administered intravaginally 1 hr after fungal infection measured within 1 day of infection; type: functional, Vagina; summary of the method: as §2
[23] = target: Secreted aspartic protease 2 (Candida albicans) (UniProt P0CS83); assay: Inhibition of Candida albicans SAP2 at 0.02 uM by spectrophotometry relative to pepstatin A; summary of the method: as §1
[24] = target: Secreted aspartic protease 2 (Candida albicans) (UniProt P0CS83); assay: Inhibition of Candida albicans SAP2 at 2 uM by spectrophotometry relative to pepstatin A; summary of the method: as §1
Candida albicans [25] = assay: Antifungal activity against pharmacoresistant Candida albicans AIDS68 infected in Wistar rat estrogen-dependent fungal vaginitis model assessed as fungal burden at 10 uM administered intravaginally 1 hr after fungal infection measured on day 1 after infection; type: functional, Vagina; summary of the method: as §2
Candida albicans [26] = assay: Antifungal activity against pharmacoresistant Candida albicans AIDS68 infected in Wistar rat estrogen-dependent fungal vaginitis model assessed as fungal burden at 10 uM administered intravaginally 48 hrs after fungal infection measured on day 5 after infection; type: functional, Vagina; summary of the method: as §2
Candida albicans [27] = assay: Antifungal activity against Candida albicans SA40 infected in Wistar rat estrogen-dependent fungal vaginitis model assessed as fungal burden at 10 uM administered intravaginally 48 hrs after fungal infection measured on day 14 after infection; type: functional, Vagina; summary of the method: as §3
Candida albicans [28] = assay: Antifungal activity against Candida albicans SA40 infected in Wistar rat estrogen-dependent fungal vaginitis model assessed as fungal burden at 10 uM administered intravaginally 48 hrs after fungal infection measured on day 28 after infection; type: functional, Vagina; summary of the method: as §2
Candida albicans [29] = assay: Antifungal activity against Candida albicans SA40 infected in Wistar rat estrogen-dependent fungal vaginitis model assessed as fungal burden at 10 uM administered intravaginally 24 hrs after fungal infection measured on day 2 after infection; type: functional, Vagina; summary of the method: as §3
[30] = target: Secreted aspartic protease 2 (Candida albicans) (UniProt P0CS83); assay: Inhibition of Candida albicans SAP2 at 0.2 uM by spectrophotometry relative to pepstatin A; summary of the method: as §1
Candida albicans [31] = assay: Antifungal activity against Candida albicans SA40 infected in Wistar rat estrogen-dependent fungal vaginitis model assessed as fungal burden at 10 uM administered intravaginally 48 hrs after fungal infection measured on day 5 after infection; type: functional, Vagina; summary of the method: as §3
[32] = target: Secreted aspartic protease 2 (Candida albicans) (UniProt P0CS83); assay: Inhibition of Candida albicans SAP2 at 10 uM by spectrophotometry relative to pepstatin A; summary of the method: as §1
Candida albicans [33] = assay: Antifungal activity against Candida albicans SA40 infected in Wistar rat estrogen-dependent fungal vaginitis model assessed as fungal burden at 10 uM administered intravaginally 48 hrs after fungal infection measured on day 21 after infection; type: functional, Vagina; summary of the method: as §3
Candida albicans [34] = assay: Antifungal activity against Candida albicans SA40 infected in Wistar rat estrogen-dependent fungal vaginitis model assessed as fungal burden at 10 uM administered intravaginally 1 hr after fungal infection measured on day 1 after infection; type: functional, Vagina; summary of the method: as §3

Chain of Secreted aspartic protease 2 (Candida albicans) (P0CS83 57-398 limits assumed): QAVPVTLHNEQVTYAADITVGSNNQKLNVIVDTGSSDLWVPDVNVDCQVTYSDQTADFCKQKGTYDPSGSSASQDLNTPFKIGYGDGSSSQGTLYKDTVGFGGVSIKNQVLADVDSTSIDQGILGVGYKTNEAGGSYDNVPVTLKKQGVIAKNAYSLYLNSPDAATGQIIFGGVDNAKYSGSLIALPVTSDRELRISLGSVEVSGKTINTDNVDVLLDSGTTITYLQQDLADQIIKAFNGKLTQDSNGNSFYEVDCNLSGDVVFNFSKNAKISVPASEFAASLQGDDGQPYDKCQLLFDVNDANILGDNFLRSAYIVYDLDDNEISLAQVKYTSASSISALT

- inhibition [1]: 30%
Compound: O=C(N[C@H](CO)Cc1ccccc1)[C@@H]1O[C@H]2CN(Cc3ccccc3)C(=O)[C@@H]1O2

- inhibition [1]: 33%
Compound: CC(C)C[C@@H](CO)NC(=O)[C@H]1OC2CN(Cc3ccccc3)C(=O)C1O2 (single isomer, unassigned)

- inhibition [1]: 71%
Compound: O=C(NCCO)[C@@H]1O[C@H]2CN(Cc3ccccc3)C(=O)[C@@H]1O2

- inhibition [1]: 29%
Compound: O=C(N[C@@H](CO)Cc1ccccc1)[C@@H]1O[C@H]2CN(Cc3ccccc3)C(=O)[C@@H]1O2

- inhibition [1]: 29%
Compound: CC(C)C[C@H](CO)NC(=O)[C@@H]1O[C@H]2CN(Cc3ccccc3)C(=O)[C@H]1O2

- inhibition [1]: 35%
Compound: CC(C)C[C@@H](CO)N(Cc1ccccc1)C(=O)[C@@H]1O[C@H]2CN(Cc3ccccc3)C(=O)[C@@H]1O2

- inhibition [1]: 63%
Compound: NCCNC(=O)[C@@H]1O[C@H]2CN(Cc3ccccc3)C(=O)[C@@H]1O2

Further lines, the compound ahead of its results:

Compound: CC(C)CC(=O)N[C@H](C(=O)N[C@H](C(=O)N[C@@H](CC(C)C)[C@@H](O)CC(=O)N[C@@H](C)C(=O)N[C@@H](CC(C)C)[C@@H](O)CC(=O)O)C(C)C)C(C)C [PEPSTATIN]
- Activity (Candida albicans [2]): 58.4 ×10³ CFU/ml
- Activity (Candida albicans [3]): 28 ×10³ CFU/ml
- Activity (Candida albicans [4]): 52 ×10³ CFU/ml
- Activity (Candida albicans [5]): 9.4 ×10³ CFU/ml
- Activity (Candida albicans [6]): 56.8 ×10³ CFU/ml
- Activity (Candida albicans [7]): 30 ×10³ CFU/ml
- Activity (Candida albicans [8]): 19.8 ×10³ CFU/ml
- Activity (Candida albicans [9]): 37.2 ×10³ CFU/ml
- Activity (Candida albicans [10]): 5 ×10³ CFU/ml
- Activity (Candida albicans [11]): 3.8 ×10³ CFU/ml
- Activity (Candida albicans [12]): 32.4 ×10³ CFU/ml
- Activity (Candida albicans [13]): 0 ×10³ CFU/ml
- Activity (Candida albicans [14]): 51 ×10³ CFU/ml
- Activity (Candida albicans [15]): >100 ×10³ CFU/ml

Compound: O=C1[C@@H]2O[C@H](CN1Cc1ccccc1)O[C@H]2C(=O)N1CCC[C@H]1CO
- inhibition [1]: 48%

Compound: O=C([C@@H]1O[C@H]2CN(Cc3ccccc3)C(=O)[C@@H]1O2)N1CCSCC1
- inhibition [1]: 58%

Compound: O=C([C@@H]1O[C@H]2CN(Cc3ccccc3)C(=O)[C@@H]1O2)N1CCCCC1
- Activity (Candida albicans [16]): 30.6 ×10³ CFU/ml
- Activity (Candida albicans [17]): 3.4 ×10³ CFU/ml
- Activity (Candida albicans [18]): 12.8 ×10³ CFU/ml
- Activity (Candida albicans [19]): 23.2 ×10³ CFU/ml
- Activity (Candida albicans [20]): 62.6 ×10³ CFU/ml
- Activity (Candida albicans [21]): 0 ×10³ CFU/ml
- Activity (Candida albicans [22]): >100 ×10³ CFU/ml
- inhibition [23]: 0%
- inhibition [24]: 50%
- Activity (Candida albicans [25]): 71.8 ×10³ CFU/ml
- Activity (Candida albicans [26]): 40.6 ×10³ CFU/ml
- inhibition [1]: 74%
- Activity (Candida albicans [27]): 14.4 ×10³ CFU/ml
- Activity (Candida albicans [28]): 1.2 ×10³ CFU/ml
- Activity (Candida albicans [29]): 57.6 ×10³ CFU/ml
- inhibition [30]: 19%
- Activity (Candida albicans [31]): 39.2 ×10³ CFU/ml
- inhibition [32]: 67%
- Activity (Candida albicans [33]): 8 ×10³ CFU/ml
- Activity (Candida albicans [34]): 70 ×10³ CFU/ml

Compound: O=C(N[C@@H](CO)c1ccccc1)[C@@H]1O[C@H]2CN(Cc3ccccc3)C(=O)[C@@H]1O2
- inhibition [1]: 31%
